{"data": "Measured values from different studies", "cell line": "L02", "observed": "cell growth or viability"}
{"Compound": "COc1ccnc(-c2cc(OC)ccn2)c1", "method": "MTT", "time": "48 h", "IC50 [µM]": "> 50"}
{"Compound": "Cc1cc(Oc2ccc(NC(=O)c3sc(-c4ccccn4)nc3C)cc2)c2nncn2n1", "method": "MTT", "IC50 [µM]": "> 50"}
{"Compound": "COc1ccc(NC(=O)Nc2ccc(OCc3nccc(OC)c3OC)cc2)cc1", "method": "MTT", "time": "72 h", "IC50 [µM]": "> 100"}
{"Compound": "COc1cc(C2Oc3cc([C@H]4Oc5cc(O)cc(O)c5C(=O)[C@@H]4O)ccc3OC2CO)ccc1O (stereo partly shown)", "method": "CCK-8", "time": "72 h", "IC50 [µM]": "> 300"}
{"Compound": "Cc1cc(Oc2ccc(NC(=O)c3sc(-c4ccncc4)nc3C)cc2)n2ncnc2n1", "method": "MTT", "IC50 [µM]": "> 50"}
{"Compound": "COCCCOc1ccnc(COc2ccc(NC(=O)Nc3ccc(Cl)cc3)cc2)c1C", "method": "MTT", "time": "72 h", "IC50 [µM]": "> 100"}
{"Compound": "Oc1c(I)cc(I)c2cccnc12", "method": "MTT", "time": "48 h", "IC50 [µM]": 71}
{"Compound": "Cc1c(OCC(F)(F)F)ccnc1COc1ccc(NC(=O)Nc2ccc(Cl)c(C(F)(F)F)c2)cc1", "method": "MTT", "time": "72 h", "IC50 [µM]": "> 100"}
{"Compound": "Cc1cc(Oc2ccc(NC(=O)c3cc(-c4cccs4)no3)cc2F)c2nncn2n1", "method": "MTT", "IC50 [µM]": "> 50"}
{"Compound": "Oc1c(Br)cc(Br)c2cccnc12", "method": "MTT", "time": "48 h", "IC50 [µM]": "> 100"}
